Assay results reported in ChEMBL document CHEMBL4325893, “Synthesis and antibacterial profiles of targeted triclosan derivatives” (2019).
In brackets after ≈: the same amount, converted by molar mass.

Tests used:
[1] = system: Staphylococcus epidermidis; test: Antibacterial activity against Staphylococcus epidermidis ATCC 14990 after 18 hrs; assay type: functional; conditions: ATCC 14990, 18 h
How it was run: (§1)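 Broth microdilution in Nutrient Broth No. 2; stocks in ethanol diluted to 0.01–128 µg/ml (triclosan) or 0.25–256 µg/ml (glycosides). Overnight 37 °C NB2 cultures diluted 1 in 10^4 in saline and added to the dilutions. Incubation at 37 °C with agitation, OD read every 15 min; MIC is the lowest concentration preventing any OD rise after 18 h.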

[2] = Antibacterial activity against Salmonella enterica subspecies enterica serotype Dublin OCC 627 after 18 hrs; assay type: functional, Salmonella enterica subsp. enterica serovar Dublin; conditions: OCC 627, 18 h; how it was run: as §1
Klebsiella aerogenes [3] = test: Antibacterial activity against Klebsiella aerogenes NCTC 8167 after 18 hrs; assay type: functional; conditions: NCTC 8167, 18 h; how it was run: as §1
Escherichia coli [4] = test: Antibacterial activity against Escherichia coli ATCC 35218 after 18 hrs; assay type: functional; conditions: ATCC 35218, 18 h; how it was run: as §1
Staphylococcus aureus [5] = test: Antibacterial activity against Staphylococcus aureus ATCC 6538P after 18 hrs; assay type: functional; how it was run: as §1
Cronobacter sakazakii = test: Antibacterial activity against Cronobacter sakazakii 29544 after 18 hrs; assay type: functional; conditions: Cronobacter sakazakii, 29544, 18 h; how it was run: as §1
Staphylococcus aureus [6] = test: Antibacterial activity against Staphylococcus aureus OCC 106 after 18 hrs; assay type: functional; conditions: OCC 106, 18 h; how it was run: as §1
Hafnia alvei = test: Antibacterial activity against Hafnia alvei 13337 after 18 hrs; assay type: functional; conditions: Hafnia alvei, 13337, 18 h; how it was run: as §1
[7] = Antibacterial activity against Salmonella enterica subspecies enterica serotype Nottingham NCTC 7832 after 18 hrs; assay type: functional, Salmonella enterica subsp. enterica serovar Nottingham; conditions: NCTC 7832, 18 h; how it was run: as §1
[8] = system: Staphylococcus haemolyticus; test: Antibacterial activity against Staphylococcus haemolyticus OCC 2223 after 18 hrs; assay type: functional; conditions: OCC 2223, 18 h
How it was run: (§2)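 Broth microdilution in Nutrient Broth No. 2. Ethanol stocks were diluted in broth to 0.01–128 µg/ml for triclosan and 0.25–256 µg/ml for glycosides. Overnight 37°C NB2 cultures were diluted 1 in 10^4 in saline and added to the wells. Plates were incubated at 37°C with OD read every 15 min after agitation. MIC was the lowest concentration giving no OD increase at 18 h.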

Klebsiella aerogenes [9] = test: Antibacterial activity against Enterobacter aerogenes ATCC 13048 after 18 hrs; assay type: functional; conditions: ATCC 13048, 18 h; how it was run: as §1
Enterococcus faecalis [10] = test: Antibacterial activity against Enterococcus faecalis ATCC 33186 after 18 hrs; assay type: functional; conditions: ATCC 33186, 18 h; how it was run: as §1
Streptococcus pneumoniae = test: Antibacterial activity against Streptococcus pneumoniae ATCC 49619 after 18 hrs; assay type: functional; conditions: ATCC 49619, 18 h; how it was run: as §2
Staphylococcus aureus [11] = test: Antibacterial activity against Staphylococcus aureus OCC 104 after 18 hrs; assay type: functional; conditions: OCC 104, 18 h; how it was run: as §1
Escherichia coli [12] = test: Antibacterial activity against Escherichia coli ATCC 25922 after 18 hrs; assay type: functional; conditions: ATCC 25922, 18 h; how it was run: as §1
Staphylococcus aureus [13] = test: Antibacterial activity against Staphylococcus aureus NCTC 13758 after 18 hrs; assay type: functional; conditions: NCTC 13758, 18 h; how it was run: as §1
Klebsiella pneumoniae = test: Antibacterial activity against Klebsiella pneumoniae ATCC 10031 after 18 hrs; assay type: functional; conditions: ATCC 10031, 18 h; how it was run: as §1
Staphylococcus aureus [14] = test: Antibacterial activity against Staphylococcus aureus ATCC 6538 after 18 hrs; assay type: functional; conditions: ATCC 6538, 18 h; how it was run: as §1
Enterococcus faecalis [15] = test: Antibacterial activity against Enterococcus faecalis ATCC 29212 after 18 hrs; assay type: functional; conditions: ATCC 29212, 18 h; how it was run: as §1
[16] = Antibacterial activity against Salmonella enterica subspecies enterica serotype Poona NCTC 4840 after 18 hrs; assay type: functional, Salmonella enterica subsp. enterica serovar Poona; conditions: NCTC 4840, 18 h; how it was run: as §1
[17] = system: Staphylococcus epidermidis; test: Antibacterial activity against Staphylococcus epidermidis 155 after 18 hrs; assay type: functional; conditions: Staphylococcus epidermidis, 155, 18 h; how it was run: as §1
Bacillus cereus = test: Antibacterial activity against Bacillus cereus ATCC 14579 after 18 hrs; assay type: functional; conditions: ATCC 14579, 18 h; how it was run: as §1
Escherichia hermannii = test: Antibacterial activity against Escherichia hermannii 33650 after 18 hrs; assay type: functional; conditions: Atlantibacter hermannii, 33650, 18 h; how it was run: as §1
Bacillus subtilis = test: Antibacterial activity against Bacillus subtilis NCTC 10073 after 18 hrs; assay type: functional; conditions: NCTC 10073, 18 h; how it was run: as §1
[18] = Antibacterial activity against Salmonella enterica subspecies enterica serotype Infantis OCC 2133 after 18 hrs; assay type: functional, Salmonella enterica subsp. enterica serovar Infantis; conditions: OCC 2133, 18 h; how it was run: as §1
Staphylococcus aureus [19] = test: Antibacterial activity against Staphylococcus aureus ATCC 25923 after 18 hrs; assay type: functional; conditions: ATCC 25923, 18 h; how it was run: as §1
[20] = Antibacterial activity against Salmonella enterica subspecies enterica serotype Arizonae OCC 706 after 18 hrs; assay type: functional, Salmonella enterica subsp. enterica serovar Arizonae; conditions: OCC 706, 18 h; how it was run: as §1
Aeromonas hydrophila = test: Antibacterial activity against Aeromonas hydrophila OCC 778 after 18 hrs; assay type: functional; conditions: OCC 778, 18 h; how it was run: as §1
Serratia marcescens = test: Antibacterial activity against Serratia marcescens OCC 217 after 18 hrs; assay type: functional; conditions: OCC 217, 18 h; how it was run: as §1

With `OC[C@H]1O[C@@H](Oc2cc(Cl)ccc2Oc2ccc(Cl)cc2Cl)[C@H](O)[C@@H](O)[C@@H]1O` the MIC [1] was 8 to 16 µg/mL (≈ 17.7 to 35.4 µM), the MIC [2] was 16 to 32 µg/mL (≈ 35.4 to 70.8 µM) and the MIC (Klebsiella aerogenes [3]) was 32 µg/mL (≈ 70.8 µM). For the same compound, the MIC (Escherichia coli [4]) was 8 to 64 µg/mL (≈ 17.7 to 142 µM), the MIC (Staphylococcus aureus [5]) was 4 to 8 µg/mL (≈ 8.86 to 17.7 µM) and the MIC (Cronobacter sakazakii) was 64 µg/mL (≈ 142 µM). For the same compound, the MIC (Staphylococcus aureus [6]) was 4 to 8 µg/mL (≈ 8.86 to 17.7 µM), the MIC (Hafnia alvei) was 4 µg/mL (≈ 8.86 µM) and the MIC [7] was 16 to 32 µg/mL (≈ 35.4 to 70.8 µM). The MIC [8] was 16 µg/mL (≈ 35.4 µM), the MIC (Klebsiella aerogenes [9]) was 64 µg/mL (≈ 142 µM) and the MIC (Enterococcus faecalis [10]) was 16 µg/mL (≈ 35.4 µM). The MIC (Streptococcus pneumoniae) was 128 µg/mL (≈ 283 µM), the MIC (Staphylococcus aureus [11]) was 4 to 8 µg/mL (≈ 8.86 to 17.7 µM) and the MIC (Escherichia coli [12]) was 8 to 64 µg/mL (≈ 17.7 to 142 µM). The MIC (Staphylococcus aureus [13]) was 4 to 8 µg/mL (≈ 8.86 to 17.7 µM), the MIC (Klebsiella pneumoniae) was 0.5 µg/mL (≈ 1.11 µM) and the MIC (Staphylococcus aureus [14]) was 4 to 8 µg/mL (≈ 8.86 to 17.7 µM). For the same compound, the MIC (Enterococcus faecalis [15]) was 16 µg/mL (≈ 35.4 µM), the MIC [16] was 16 to 32 µg/mL (≈ 35.4 to 70.8 µM) and the MIC [17] was 8 to 16 µg/mL (≈ 17.7 to 35.4 µM). The MIC (Bacillus cereus) was 256 µg/mL (≈ 567 µM), the MIC (Escherichia hermannii) was 16 µg/mL (≈ 35.4 µM) and the MIC (Bacillus subtilis) was 256 µg/mL (≈ 567 µM). The MIC [18] was 16 to 32 µg/mL (≈ 35.4 to 70.8 µM), the MIC (Staphylococcus aureus [19]) was 4 to 8 µg/mL (≈ 8.86 to 17.7 µM) and the MIC [20] was 16 to 32 µg/mL (≈ 35.4 to 70.8 µM). For the same compound, the MIC (Aeromonas hydrophila) was > 256 µg/mL and the MIC (Serratia marcescens) was > 256 µg/mL.
